# Shown are actives, neighbours in structure and some others; about 3.1% of the full set was active somewhere.
# SENP8 block-1: SENP8 protease inhibitors, primary screen, biochemical, luminescence; Sentrin-specific protease 8 (Homo sapiens), Q96LD8; purified SENP8, Z-RLRGG-aminoluciferin cleavage; inhibition, % at 10 µM; 330,000 tested, 1.2% active; AID 2540, 2010; in the data active means inhibition above about 50%
# UBC13 polyUb: UBC13 polyubiquitin chain formation inhibitors, primary screen, biochemical, TR-FRET, uHTS; inhibition, % at 20 µM; Ubiquitin-conjugating enzyme E2 N (Homo sapiens), P61088; 330,000 tested, 0.47% active; in the data active means inhibition above about 45%, passing the limit was not always enough
# Target sequence (P61088 whole entry, looked up): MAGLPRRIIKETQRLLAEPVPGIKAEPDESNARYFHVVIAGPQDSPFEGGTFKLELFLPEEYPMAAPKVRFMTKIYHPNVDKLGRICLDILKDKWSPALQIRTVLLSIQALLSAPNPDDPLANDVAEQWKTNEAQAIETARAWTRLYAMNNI
# SENP6 block: SENP6 protease inhibitors, primary screen, biochemical, luminescence, uHTS; 330,000 tested, 1.8% active; Recombinant SENP6 catalytic domain, aminoluciferin luminescence; AID 2599, 2010; inhibition, % at 10 µM; Sentrin-specific protease 6 (Homo sapiens), Q9GZR1;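 active means inhibition above about 50% at the single tested dose, limit read from the data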;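 further: plate controls were DMSO wells with enzyme for no effect and DMSO wells lacking enzyme for full effect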
# Target sequence (Q9GZR1 628-1112 limits assumed): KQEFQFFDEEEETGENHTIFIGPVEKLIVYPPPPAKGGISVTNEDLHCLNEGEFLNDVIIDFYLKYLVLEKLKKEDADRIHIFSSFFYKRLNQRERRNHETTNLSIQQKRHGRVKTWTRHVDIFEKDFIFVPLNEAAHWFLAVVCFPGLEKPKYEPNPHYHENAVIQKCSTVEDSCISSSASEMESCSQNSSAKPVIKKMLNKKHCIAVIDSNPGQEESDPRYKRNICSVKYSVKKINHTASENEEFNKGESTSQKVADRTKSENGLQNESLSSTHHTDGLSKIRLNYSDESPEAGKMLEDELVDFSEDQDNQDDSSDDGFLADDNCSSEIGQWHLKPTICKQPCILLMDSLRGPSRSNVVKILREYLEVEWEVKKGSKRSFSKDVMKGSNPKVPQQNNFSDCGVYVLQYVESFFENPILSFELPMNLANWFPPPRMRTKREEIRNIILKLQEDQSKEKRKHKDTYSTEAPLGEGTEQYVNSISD
# SENP7 block: SENP7 protease inhibitors, primary screen, biochemical, luminescence, uHTS | Sentrin-specific protease 7 (Homo sapiens), Q9BQF6 | recombinant SENP7, Z-RLRGG-aminoluciferin luminescence, 40 min | inhibition, % at 5 µM | 330,000 tested, 1.5% active;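 active means inhibition above about 50% at the single test dose, limit read from the data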;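 further: plate controls were DMSO with enzyme for no effect and no enzyme buffer wells for full effect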
# Apaf-1 inh: inhibitors of human Apaf-1 apoptosome, primary screen, biochemical, DEVD-Rh110 fluorescence, uHTS | 330,000 tested, 0.71% active | AID 489030, 2010 | reconstituted apoptosome caspase-3 activity | inhibition, % at 20 µM; active means inhibition of at least 40% at 20 µM;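 further: plate controls were DMSO wells for no effect and DEVD-CHO caspase inhibitor wells for full effect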
#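 System – cell-free apoptosome with Apaf-1, procaspase-3 and caspase-9 · Buffer or medium – pH 7.5 Hepes buffer with CHAPS, BSA, DTT · Also added – cytochrome c with DEVD-Rh110 · Times – 30 min compound preincubation, 50 min activation, room temperature · Technique – Rh110 fluorescence intensity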
# SENP8 block-2: human SENP8 protease inhibitors, primary screen, biochemical, fluorescence, Nedd8 protein substrate, uHTS; recombinant SENP8; 360,000 tested, 0.64% active; Sentrin-specific protease 8 (Homo sapiens), Q96LD8; inhibition, % at 20 µM; in the data active means inhibition mostly above about 40%, no sharp cut-off; inactive means mostly below about 27%
# SENP8 confirm: SENP8 protease inhibitors, retest, confirmation, biochemical, luminescence, single concentration | Recombinant SENP8, Z-RLRGG-aminoluciferin luminescence, 60 min | shares compounds with SENP7 block | 6,200 tested, 40% active | inhibition, % at 12.5 µM;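 active means mean inhibition across replicates above about 50%, limit read from the data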
# SENP6 confirm: SENP6 protease inhibitors, confirmation, biochemical, luminescence, single concentration | shares compounds with SENP7 block | recombinant SENP6, Z-RLRGG-aminoluciferin luminescence | inhibition, % at 12.5 µM | 6,200 tested, 58% active | AID 488915, 2010
# SENP7 conf: SENP7 protease inhibitors, retest, confirmation, biochemical, luminescence, single concentration; shares compounds with SENP7 block; recombinant SENP7, Z-RLRGG-aminoluciferin luminescence, 40 min; inhibition, % at 12.5 µM; 6,200 tested, 69% active; AID 488917, 2010
# Casp3 SENP sel: caspase-3 protease inhibitors, confirmation, selectivity assay for SENP inhibitor project, biochemical, single concentration; 6,200 tested, 60% active; shares compounds with SENP7 block; inhibition, % at 12.5 µM; purified caspase-3, Z-DEVD-aminoluciferin luminescence, 60 min;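 active means mean inhibition above about 50%, limit read from the data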;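 further: plate controls were enzyme with DMSO for no effect and wells without caspase-3 for full effect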
# SENP luc ctr: interferes with luciferase luminescence in SENP counter-screen; shares compounds with SENP7 block; Pre-incubated SENP8/Z-RLRGG-aminoluciferin, luciferase luminescence interference; inhibition, % at 12.5 µM; 6,200 tested, 39% active;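 active means mean inhibition above about 50% when retested at one dose, limit read from the data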;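 further: plate controls were DMSO wells with completed reaction for no effect and substrate without enzyme for full effect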
# Starred values were filed as active, the others as inactive; nt = no result shown.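 How the source made its calls, unless noted: active means mean inhibition above about 50% in the one-dose retest (limit read from the data); inactive means the rest.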
SMILES,SENP8 block-1,UBC13 polyUb,SENP6 block,SENP7 block,Apaf-1 inh,SENP8 block-2,SENP8 confirm,SENP6 confirm,SENP7 conf,Casp3 SENP sel,SENP luc ctr
CC(=O)c1ccc(NC(=O)c2ccc(N3CCCC3=O)cc2)cc1,0,5,-21,-8,2,2,nt,nt,nt,nt,nt
O=C(N/N=C/c1ccccc1[N+](=O)[O-])c1ccc2c(c1)OCCO2,43,-2,71*,46,5,-42,nt,nt,nt,nt,nt
O=C(COC(=O)c1ccc([N+](=O)[O-])s1)Nc1ccc(Cl)cn1,14,-23,65*,19,29,8,18,47,0,0,-1
CC(=NNc1nc2ccccc2s1)c1ncccn1,nt,nt,nt,nt,nt,18,nt,nt,nt,nt,nt
O=C(COC(=O)c1ccc(O)cc1)c1ccc2c(c1)OCCO2,70*,1,87*,57*,4,-1,nt,nt,nt,nt,nt
Clc1ccccc1-c1nnc(-c2cccs2)o1,72*,8,81*,80*,10,-140,75*,74*,92*,79*,55*
Cc1cn(CC(=O)NCc2nc3ccccc3[nH]2)c(=O)[nH]c1=O,nt,nt,nt,nt,nt,0,nt,nt,nt,nt,nt
CC(=O)Nc1ccc(C(=O)N2CCCCC2c2cc(C(=O)NCc3ccc(F)cc3)no2)cc1 (stereo not drawn),nt,nt,nt,nt,nt,8,nt,nt,nt,nt,nt
CCC(C)c1ccc(NC(=O)c2ccco2)cc1 (stereo not drawn),70*,1,85*,74*,10,8,79*,78*,94*,71*,67*
O=C(Nc1cccnc1)c1cc(-c2ccc3c(c2)OCO3)on1,19,8,77*,96*,-18,-58,26,28,62*,79*,31
COCCn1c(SCC(=O)Nc2cc(C(C)(C)C)nn2-c2ccccc2)nc2ccccc2c1=O,-2,23,4,7,7,0,nt,nt,nt,nt,nt
O=C(NNS(=O)(=O)c1ccccc1)c1ccc([N+](=O)[O-])cc1,-10,-3,-3,68*,-8,14,8,9,11,4,-3
O=C(/C=C/c1ccccc1)Nc1scc(-c2ccccc2)c1C(=O)O,nt,nt,nt,nt,nt,-3,nt,nt,nt,nt,nt
CCc1c(C)sc(NC(=O)c2cccs2)c1C#N,-7,3,-2,-4,7,-94,nt,nt,nt,nt,nt
CCOC(=O)CNC(=O)c1sc(NC(=O)c2ccccc2F)nc1C,70*,6,77*,88*,-3,-13,-5,75*,94*,92*,79*
CCN(CC)S(=O)(=O)c1ccc(O)c(C(=O)OCC(=O)N2CCCc3ccccc32)c1,nt,nt,nt,nt,nt,-192,nt,nt,nt,nt,nt
COc1cccc(-c2nn(C)c3sc(C(=O)NCc4ccc5c(c4)OCO5)cc23)c1,4,27,-11,-5,0,-195,nt,nt,nt,nt,nt
CCCCN(C)C(=O)c1cc2cc3ccc(OC)cc3nc2s1,91*,7,91*,95*,19,-334,91*,97*,101*,96*,54*
COCCCN=Cc1c(C)[nH]n(-c2ccc(Br)c(C)c2)c1=O,4,0,53*,38,7,6,-3,-6,46,26,34
O=c1[nH]c2ccccc2nc1/C=C/c1ccccc1,56*,6,10,56*,18,-395,14,27,49,42,16
Cc1cccnc1Nc1nc(-c2ccc(O)cc2)cs1,96*,4,93*,94*,14,13,96*,98*,102*,89*,97*
c1ccc(Nc2nc(-c3cccs3)cs2)nc1,94*,-2,92*,83*,14,-31,96*,97*,102*,88*,94*
CC(C)(C)c1csc(NC(=O)c2ccc(Br)o2)n1,-12,-2,-15,-11,20,-16,nt,nt,nt,nt,nt
COc1c(O)ccc(/C=C(\C#N)c2nc3ccccc3[nH]2)c1[N+](=O)[O-],14,-51,54*,14,17,-22,27,28,59*,23,48
Cc1cc(C)cc(C(O)c2ncc(-c3ccccc3Cl)[nH]2)c1 (stereo not drawn),nt,nt,nt,nt,nt,15,nt,nt,nt,nt,nt
SMILES,SENP8 block-1,UBC13 polyUb,SENP6 block,SENP7 block,Apaf-1 inh,SENP8 block-2,SENP8 confirm,SENP6 confirm,SENP7 conf,Casp3 SENP sel,SENP luc ctr
NC1CCN(c2c(F)cc3c(=O)c(C(=O)O)cn(C4CC4)c3c2Cl)C1 (stereo not drawn),-5,-8,-9,67*,-5,-18,-3,4,-5,-2,-6
Cc1cccc(Nc2nc(N)c([N+](=O)[O-])c(NCCO)n2)c1,-4,-2,-2,-3,-6,13,nt,nt,nt,nt,nt
Cc1ccc(F)c(S(=O)(=O)NC(=O)C2(C)CCN2C(=O)Cc2ccccc2)c1 (stereo not drawn),nt,nt,nt,nt,nt,2,nt,nt,nt,nt,nt
O=C(/C=C/C=C/c1ccc2c(c1)OCO2)N1CCCCC1,31,5,42,23,3,-73,nt,nt,nt,nt,nt
Oc1cccc(C=NNc2ccccn2)c1,nt,nt,nt,nt,nt,14,nt,nt,nt,nt,nt
Cc1cc(NS(=O)(=O)c2ccc(NC(=O)Nc3ccc4c(c3)OCO4)cc2)no1,34,9,67*,47,-9,13,55*,51*,82*,76*,38
Cc1cc(C)n2nc(-c3ccc(F)cc3)nc2n1,0,5,22,11,-11,27,nt,nt,nt,nt,nt
Nc1nc(-c2ccccc2)nc2sc3c(c12)CCCC3,58*,12,84*,75*,11,-401,3,70*,90*,46,12
